Laboratory results published in ChEMBL document CHEMBL3600321, “Synthesis and antifungal evaluation of head-to-head and head-to-tail bisamidine compounds” (Bioorg Med Chem, 2015).
In brackets after ≈: the same amount, converted by molar mass. Activity calls are given as the source filed them. The rule behind the calls is not given here.

Assays:
Candida albicans [1] = experiment: Fungicidal activity against Candida albicans WTBF-50 assessed as inhibition of lipid biosynthesis after 90 mins by [3H]-acetate incorporation assay; format: functional, organism-based
Method in brief: (§1)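 C. albicans was grown in RPMI at 37 °C to OD600 of about 1, then mixed with 2-fold serial dilutions of compound and one 3H precursor at 10 μCi/ml final. Incubation ran 90 min at 37 °C, about one doubling. TCA precipitate was filter-collected and scintillation-counted. Each concentration was tested in triplicate. Incorporation relative to untreated control was fitted with a four-parameter curve to give the IC50.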

Candida albicans [2] = experiment: Fungicidal activity against Candida albicans WTBF-50 assessed as inhibition of cell wall biosynthesis after 90 mins by [3H]-glucosamine incorporation assay; format: functional, organism-based; method in brief: as §1
Candida albicans [3] = experiment: Fungicidal activity against Candida albicans WTBF-50 assessed as inhibition of RNA biosynthesis after 90 mins by [3H]-uridine incorporation assay; format: functional, organism-based; method in brief: as §1
Candida albicans [4] = experiment: Fungicidal activity against Candida albicans WTBF-50 assessed as inhibition of protein biosynthesis after 90 mins by [3H]-leucine incorporation assay; format: functional, organism-based; method in brief: as §1
Nakaseomyces glabratus = experiment: Antifungal activity against Candida glabrata ATCC 90030 WTBF-86 by microbroth dilution method; format: functional
Method in brief: (§2)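 CLSI microbroth dilution in RPMI 1640 with L-glutamine. MIC values are geometric means of three independent assays.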

Cryptococcus neoformans = experiment: Antifungal activity against Cryptococcus neoformans Cn18 (Serotype C) WTBF-106 by microbroth dilution method; format: functional
Method in brief: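 Microbroth dilution per the CLSI protocol, run in Sabouraud Dextrose Broth in place of RPMI. MIC values are geometric means of three independent assays.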

Candida parapsilosis = experiment: Antifungal activity against Candida parapsilosis ATCC 90018 WTBF-88 by microbroth dilution method; format: functional; conditions: Lodderomyces parapsilosis; method in brief: as §2
Candida albicans [5] = experiment: Fungicidal activity against Candida albicans WTBF-50 assessed as decrease in number of viable cells at 4 x MIC measured within 4 to 24 hrs; format: functional, organism-based
Method in brief: (§3)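 C. albicans was grown in RPMI at 37 °C to OD600 of about 1. […] Samples taken at intervals were serially diluted and plated on Sabouraud agar, and cfu/ml was counted.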

Candida albicans [6] = experiment: Fungicidal activity against Candida albicans WTBF-50 assessed as inhibition of DNA and RNA biosynthesis after 90 mins by [3H]-adenine incorporation assay; format: functional, organism-based; method in brief: as §1
HeLa = experiment: Cytotoxicity against human HeLa cells assessed as cell viability after 72 hrs by MTS assay; format: cell-based
[7] = Metabolic stability in liver microsomes (unknown origin); format: ADME
Candida albicans [8] = experiment: Antifungal activity against Candida albicans WTBF-50 by microbroth dilution method; format: functional; method in brief: as §2
Pichia kudriavzevii = experiment: Antifungal activity against Candida krusei WTBF-51 by microbroth dilution method; format: functional
Candida albicans [9] = experiment: Fungicidal activity against Candida albicans WTBF-50 assessed as decrease in number of viable cells measured within 4 to 24 hrs; format: functional, organism-based; method in brief: as §3
Candida albicans [10] = experiment: Fungicidal activity against Candida albicans WTBF-50 assessed as log10 reduction in CFU/ml at 4 x MIC measured within 4 hrs; format: functional; method in brief: as §3

Row | SMILES | IC50 (Candida albicans [1]) [µg/mL] | IC50 (Candida albicans [2]) [µg/mL] | IC50 (Candida albicans [3]) [µg/mL] | IC50 (Candida albicans [4]) [µg/mL] | MIC (Nakaseomyces glabratus) [µg/mL] | MIC (Cryptococcus neoformans) [µg/mL] | MIC (Candida parapsilosis) [µg/mL] | Activity (Candida albicans [5]) | IC50 (Candida albicans [6]) [µg/mL] | CC50 (HeLa) [µg/mL] | Stability [7] | MIC (Candida albicans [8]) [µg/mL] | MIC (Pichia kudriavzevii) [µg/mL] | Activity (Candida albicans [9]) | Activity (Candida albicans [10]) [log10CFU/ml]
1 | C[C@@H]1[C@H](O)[C@@H](C)/C=C/C=C/C=C/C=C/C=C/C=C/C=C/[C@H](O[C@@H]2O[C@H](C)[C@@H](O)[C@H](N)[C@@H]2O)C[C@@H]2O[C@](O)(C[C@@H](O)C[C@@H](O)[C@H](O)CC[C@@H](O)C[C@@H](O)CC(=O)O[C@H]1C)C[C@H](O)[C@H]2C(=O)O [AMPHOTERICIN B] | 0.036 (≈ 0.039 µM) | 0.043 (≈ 0.0465 µM) | 0.014 (≈ 0.0152 µM) | 0.052 (≈ 0.0563 µM) | 0.25 (≈ 0.271 µM) | 32 (≈ 34.6 µM) | 0.31 (≈ 0.335 µM) | Active | 0.038 (≈ 0.0411 µM) |  |  |  |  |  | 
2 | O=C(O)C(F)(F)F.c1cc2cc(-c3ccc(-c4cn5cc(C6=NCCCN6)ccc5n4)cc3)[nH]c2cc1C1=NCCCN1 |  |  |  |  | 0.25 | 3.13 | 0.25 |  |  | 19.7 | Stable | 0.63 | 4 |  | 
3 | CC1CNC(c2ccc3cc(-c4ccc(-c5cc6ccc(C7=NC(C)CN7)cc6[nH]5)cc4)[nH]c3c2)=N1.O=C(O)C(F)(F)F (stereo not given) |  |  |  |  | 0.25 | 0.25 | 0.4 |  |  | 66.5 | Stable | 0.79 | 0.79 |  | 
4 | CC1(C)CN=C(c2ccc3cc(-c4ccc(-c5cc6ccc(C7=NCC(C)(C)CN7)cc6[nH]5)cc4)[nH]c3c2)NC1.O=C(O)C(F)(F)F |  |  |  |  | 2 | 3.13 | 8 |  |  | 8 | Stable | 4 | 4 |  | 
5 | Cl.N=C(N)c1ccc2cc(-c3ccc(-c4cc5ccc(C(=N)N)cc5[nH]4)cc3)[nH]c2c1 |  |  |  |  | 4 | 3.13 | 2 |  |  | 7 | Stable | 16 | 2 |  | 
6 | N=C(N)c1ccc(OCCCCCOc2ccc(C(=N)N)cc2)cc1 [PENTAMIDINE] | > 25 | > 25 | 12.2 (≈ 35.8 µM) | > 25 | 3.13 (≈ 9.19 µM) | ≥ 100 | 12.5 (≈ 36.7 µM) |  | 0.19 (≈ 0.558 µM) |  |  | 25 (≈ 73.4 µM) | 19.8 (≈ 58.2 µM) |  | 
7 | CC(=O)O.c1cc2cc(-c3ccc(-c4ccc5cc(C6=NCCCN6)oc5c4)cc3)[nH]c2cc1C1=NCCCN1 |  |  |  |  | 0.06 | 0.13 | 0.13 |  |  | 1.5 | Stable | 0.25 | 0.5 | Dose-dependent effect | >3
8 | CC(=O)O.c1cc2cc(-c3ccc(-c4cc5ccc(C6=NCCCN6)cc5o4)cc3)[nH]c2cc1C1=NCCCN1 |  |  |  |  | 0.16 | 0.25 | 0.25 |  |  | 4.7 | Stable | 0.5 | 1 |  | 
9 | O=C(O)C(F)(F)F.c1cc2cc(-c3ccc(-c4nc5ccc(C6=NCCCN6)cc5[nH]4)cc3)[nH]c2cc1C1=NCCCN1 |  |  |  |  | 0.13 | 0.5 | 0.16 |  |  | 14.1 | Stable | 0.4 | 1 |  | 
10 | CC1CN=C(c2ccc3cc(-c4ccc(-c5cc6ccc(C7=NCC(C)CN7)cc6[nH]5)cc4)[nH]c3c2)NC1.O=C(O)C(F)(F)F (stereo not given) |  |  |  |  | 0.13 | 0.25 | 0.25 |  |  | 5.8 | Stable | 0.5 | 0.5 |  | 
11 | COCCNC(=N)c1ccc2cc(-c3ccc(-c4cc5ccc(C(=N)NCCOC)cc5[nH]4)cc3)[nH]c2c1.O=C(O)C(F)(F)F |  |  |  |  | 0.5 | 1.1 | 0.79 |  |  | 3.5 | Stable | 0.79 | 1 |  | 
12 | Clc1c(-c2ccc(-c3[nH]c4cc(C5=NCCCN5)ccc4c3Cl)cc2)[nH]c2cc(C3=NCCCN3)ccc12.O=C(O)C(F)(F)F |  |  |  |  | 0.25 | 0.78 | 0.25 |  |  | 0.65 | Stable | 0.4 | 0.25 |  | 
13 | CC(=O)O.c1cn2cc(-c3ccc(-c4ccc5cc(C6=NCCCN6)oc5c4)cc3)nc2cc1C1=NCCCN1 |  |  |  |  | 1.59 | 3.94 | 2.52 |  |  | 32.5 | Stable | 8 | 8 |  | 
14 | CN(C)CCNC(=N)c1ccc2cc(-c3ccc(-c4cc5ccc(C(=N)NCCN(C)C)cc5[nH]4)cc3)[nH]c2c1.O=C(O)C(F)(F)F |  |  |  |  | 0.63 | 1.97 | 0.5 |  |  | 5.5 | Stable | 1 | 1 |  | 
15 | CC(=O)O.c1cc2nc(-c3ccc(-c4ccc5cc(C6=NCCCN6)oc5c4)cc3)cn2cc1C1=NCCCN1 |  |  |  |  | 0.31 | 2 | 2 |  |  | 25.5 | Stable | 2 | 8 |  | 
16 | CC(=O)O.c1cc2cc(-c3ccc(-c4ccn5cc(C6=NCCCN6)nc5c4)cc3)[nH]c2cc1C1=NCCCN1 |  |  |  |  | 0.13 | 0.5 | 0.31 |  |  | 13.4 | Stable | 0.79 | 1 |  | 
17 | CC(=O)O.c1cc2cc(-c3cnc(-c4cc5ccc(C6=NCCCN6)cc5[nH]4)nc3)[nH]c2cc1C1=NCCCN1 |  |  |  |  | ≤ 0.03 | 1.24 | 0.13 |  |  | 25.5 | Stable | 0.31 | 0.25 |  | 
18 | O=C(O)C(F)(F)F.c1cc2cc(CCc3cc4ccc(C5=NCCCN5)cc4[nH]3)[nH]c2cc1C1=NCCCN1 |  |  |  |  | 1 | 1 | 2 |  |  | 24.6 | Stable | 3.17 | 8 |  | 
19 | CC(=O)O.c1cc2cc(-c3ccc(-c4ccc5nc(C6=NCCCN6)cn5c4)cc3)oc2cc1C1=NCCCN1 |  |  |  |  | 1 | 1 | 0.79 |  |  | 20.7 | Stable | 4 | 8 |  | 
